Assay results: ChEMBL document CHEMBL1129788, “Synthesis and biological activity of 3- and 5-amino derivatives of pyridine-2-carboxaldehyde thiosemicarbazone” (J Med Chem, 1996)

Test system: Mus musculus
Test: Average change in body weight from onset to termination of therapy(daily dosage 40 mg/kg)
Assay type: functional
Conditions: dose 40 mg/kg

In order of rising Weight:
1. CCCCNc1ccc(/C=N/N=C(/N)S)nc1  -4%
2. N/C(S)=N/N=C/c1cc(CN2CCOCC2)c(N)cn1  -3.5%
3. CNc1cccnc1/C=N/N=C(/N)S  -2.9%

Same assay, conditions: dose 60 mg/kg; in the assay text read “daily dosage 60 mg/kg” for “daily dosage 40 mg/kg”

In order of falling Weight:
1. CNc1ccc(/C=N/N=C(/N)S)nc1  -4.4%
2. CCCNc1ccc(/C=N/N=C(/N)S)nc1  -5.2%
3. N/C(S)=N/N=C/c1ncc(N)cc1N  -17.1%

Same assay, conditions: dose 80 mg/kg; in the assay text read “daily dosage 80 mg/kg” for “daily dosage 40 mg/kg”

In order of falling Weight:
1. NCc1ccc(/C=N/N=C(/N)S)nc1  -2.4%
2. C=CCNc1cccnc1/C=N/N=C(/N)S  -2.6%
3. CCNc1ccc(/C=N/N=C(/N)S)nc1  -3.4%

Test system: Mus musculus
Test: T/C(100) represents the ratio of the survival time of treated to control animals x 100(daily dosage 60 mg/kg)
Assay type: functional
Conditions: not given

In order of falling T/C:
1. CNc1ccc(/C=N/N=C(/N)S)nc1  223
2. C=CCNc1ccc(/C=N/N=C(/N)S)nc1  215
3. CCCNc1ccc(/C=N/N=C(/N)S)nc1  146
4. N/C(S)=N/N=C/c1ncc(N)cc1N  135

Test system: Mus musculus
Test: Average survival time includes only those mice that died prior to day 60(daily dosage 40 mg/kg)
Conditions: not given

In order of rising Average survival:
1. CCCCNc1ccc(/C=N/N=C(/N)S)nc1  9.2 days
2. N/C(S)=N/N=C/c1cc(CN2CCOCC2)c(N)cn1  10 days
3. CNc1cccnc1/C=N/N=C(/N)S  11.8 days

Test system: Mus musculus
Test: Average survival time includes only those mice that died prior to day 80(daily dosage 40 mg/kg)
Assay type: functional
Conditions: not given

Work on `NCc1ccc(/C=N/N=C(/N)S)nc1` yielded an Average survival of 13.4 days.

Biological target: T1, Ribonucleoside-diphosphate reductase subunit M2 (Homo sapiens, UniProt P31350)
T1 sequence (P31350 whole entry): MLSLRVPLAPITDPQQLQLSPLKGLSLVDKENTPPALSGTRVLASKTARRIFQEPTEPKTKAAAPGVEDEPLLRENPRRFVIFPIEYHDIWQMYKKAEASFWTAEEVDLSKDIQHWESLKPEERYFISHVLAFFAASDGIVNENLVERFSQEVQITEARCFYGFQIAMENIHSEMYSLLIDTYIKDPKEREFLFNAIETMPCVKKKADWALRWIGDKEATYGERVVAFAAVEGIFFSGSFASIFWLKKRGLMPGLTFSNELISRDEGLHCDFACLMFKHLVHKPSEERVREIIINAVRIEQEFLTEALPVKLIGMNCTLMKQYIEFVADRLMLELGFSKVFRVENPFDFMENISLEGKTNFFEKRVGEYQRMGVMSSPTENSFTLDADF
Test: Inhibitory activity against CDP reductase.
Conditions: not given
Procedure, shortened: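 Ribonucleoside diphosphate reductase prepared as non-heme iron and effector-binding subunits. IC50 is 50% inhibition, the mean of two separate determinations.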

In order of falling IC50:
1. N/C(S)=N/N=C/c1cc(CN2CCOCC2)c(N)cn1  11 µM
2. N/C(S)=N/N=C/c1ncc(N)cc1N  9 µM
3. NCc1ccc(/C=N/N=C(/N)S)nc1  2.5 µM
4. CCCCNc1ccc(/C=N/N=C(/N)S)nc1  2.5 µM
5. C=CCNc1cccnc1/C=N/N=C(/N)S  1.7 µM
6. CCCNc1ccc(/C=N/N=C(/N)S)nc1  1.4 µM
7. C=CCNc1ccc(/C=N/N=C(/N)S)nc1  1.4 µM
8. CNc1ccc(/C=N/N=C(/N)S)nc1  1.3 µM
9. CNc1cccnc1/C=N/N=C(/N)S  1 µM
10. CCNc1ccc(/C=N/N=C(/N)S)nc1  1 µM

Test system: Mus musculus
Test: Average survival time includes only those mice that died prior to day 60(daily dosage 80 mg/kg)
Conditions: not given

In order of falling Average survival:
1. CCNc1ccc(/C=N/N=C(/N)S)nc1  16.3 days
2. C=CCNc1cccnc1/C=N/N=C(/N)S  10.1 days

Test system: L1210
Test: Compound was tested for inhibition of L1210 cells growth in culture.
Assay type: functional, cell-based
Conditions: Mus musculus
Procedure, shortened: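 L1210 cells seeded at 2000/well; test agents added 24 h later at various concentrations (at least five per agent). Growth read colorimetrically after adding phenazine methosulfate, with 2-3 h incubation at 37 °C and reading at 492 nm. IC50 is the concentration giving 50% growth inhibition.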

Going from `N/C(S)=N/N=C/c1cc(CN2CCOCC2)c(N)cn1` to `N/C(S)=N/N=C/c1ncc(N)cc1N`, the IC50 falls from over 10 µM to 1.1 µM.

`NCc1ccc(/C=N/N=C(/N)S)nc1` and `CNc1ccc(/C=N/N=C(/N)S)nc1` are within 1.5-fold of each other in IC50: 2.1 µM for the first, 2.4 µM for the second.

Going from `CNc1cccnc1/C=N/N=C(/N)S` to `C=CCNc1cccnc1/C=N/N=C(/N)S`, the IC50 rises from 1.5 µM to over 10 µM.

Compared with `CCNc1ccc(/C=N/N=C(/N)S)nc1`, `CCCNc1ccc(/C=N/N=C(/N)S)nc1` is 1.5-fold higher in IC50: 3.4 µM for the first, 5.1 µM for the second. The first is the more potent here.

First: CCCCNc1ccc(/C=N/N=C(/N)S)nc1
Second: C=CCNc1ccc(/C=N/N=C(/N)S)nc1
The IC50 of the first is 1.8-fold higher: 7.8 µM for the first, 4.4 µM for the second. The second is the more potent here.

Test system: Mus musculus
Test: T/C(100) represents the ratio of the survival time of treated to control animals x 100(daily dosage 80 mg/kg)
Assay type: functional
Conditions: not given

In order of rising T/C:
1. C=CCNc1cccnc1/C=N/N=C(/N)S  126
2. NCc1ccc(/C=N/N=C(/N)S)nc1  168
3. CCNc1ccc(/C=N/N=C(/N)S)nc1  204

Test system: Mus musculus
Test: T/C(100) represents the ratio of the survival time of treated to control animals x 100(daily dosage 40 mg/kg)
Assay type: functional
Conditions: not given

In order of falling T/C:
1. CNc1cccnc1/C=N/N=C(/N)S  148
2. N/C(S)=N/N=C/c1cc(CN2CCOCC2)c(N)cn1  125
3. CCCCNc1ccc(/C=N/N=C(/N)S)nc1  115

Organism: Mus musculus
Test: Long time survivors(out of 5) are the number of mice that survived for > 60 days relative to the total number of treated mice
Assay type: functional
Conditions: not given

In order of rising Survivors:
1. N/C(S)=N/N=C/c1cc(CN2CCOCC2)c(N)cn1  0
2. CNc1cccnc1/C=N/N=C(/N)S  0
3. CCNc1ccc(/C=N/N=C(/N)S)nc1  0
4. CNc1ccc(/C=N/N=C(/N)S)nc1  0
5. C=CCNc1cccnc1/C=N/N=C(/N)S  0
6. CCCNc1ccc(/C=N/N=C(/N)S)nc1  0
7. CCCCNc1ccc(/C=N/N=C(/N)S)nc1  0
8. C=CCNc1ccc(/C=N/N=C(/N)S)nc1  0
9. NCc1ccc(/C=N/N=C(/N)S)nc1  1
10. N/C(S)=N/N=C/c1ncc(N)cc1N  2

Test system: Mus musculus
Test: Average survival time includes only those mice that died prior to day 60(daily dosage 40 mg/kg)
Assay type: functional
Conditions: not given

In order of rising Average survival:
1. N/C(S)=N/N=C/c1ncc(N)cc1N  10.8 days
2. C=CCNc1ccc(/C=N/N=C(/N)S)nc1  17.2 days
3. CNc1ccc(/C=N/N=C(/N)S)nc1  17.8 days

Test system: Mus musculus
Test: Average survival time includes only those mice that died prior to day 60(daily dosage 60 mg/kg)
Conditions: not given

With `CCCNc1ccc(/C=N/N=C(/N)S)nc1` the Average survival was 11.7 days.
